Consider 11 compounds from ChEMBL document CHEMBL3779828, “Discovery of the Aryl-phospho-indole IDX899, a Highly Potent Anti-HIV Non-nucleoside Reverse Transcriptase Inhibitor” (J Med Chem, 2016).

≈ marks a conversion by molar mass, not a printed value.

Series [1] has as its system Human immunodeficiency virus 1. In words: Antiviral activity against HIV1 harboring reverse transcriptase Y181C mutant infected in primary MT4 cells assessed as inhibition of virus-induced cytopathogenicity after 4 days by MTS assay. It is filed as functional, organism-based. The following applies: Human immunodeficiency virus 1, MT4, 96 h.
The subject of series [2] is Human immunodeficiency virus 1. Put plainly: Antiviral activity against HIV1 harboring reverse transcriptase Y181C/K103N double mutant infected in primary MT4 cells assessed as inhibition of virus-induced cytopathogenicity after 4 days by MTS assay. Format: functional, organism-based. The following applies: Human immunodeficiency virus 1, MT4, 96 h.
The nature of series [3]: Antiviral activity against HIV1 BH10 harboring wild type reverse transcriptase infected in primary MT4 cells assessed as inhibition of virus-induced cytopathogenicity after 4 days by MTS assay. It is filed as functional, cell-based, Human immunodeficiency virus type 1 BH10. Particulars: Human immunodeficiency virus 1, MT4, 96 h.
Series [4] relates to Human immunodeficiency virus 1. Put plainly: Antiviral activity against HIV1 harboring reverse transcriptase K103N mutant infected in primary MT4 cells assessed as inhibition of virus-induced cytopathogenicity after 4 days by MTS assay. Particulars: Human immunodeficiency virus 1, MT4, 96 h. It is filed as functional, organism-based.
A short description of series [5]: Clearance in fed beagle dog at 1 mg/kg, iv after 0.083 to 24 hrs by LC-MS/MS method. It is filed as ADME, organism-based, Canis lupus familiaris. Particulars: in vivo. The method in brief: (§1)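 Fed beagle dogs and fed male cynomolgus monkeys were dosed at 1 mg/kg IV or 5 mg/kg PO in 10% dimethylacetamide/10% ethanol/80% PEG400. Femoral-vein blood was drawn predose and at 0.083–24 h into lithium-heparin tubes. Plasma was stored at -70 °C and parent drug was measured by LC-MS/MS. Values are mean parameters (n=3 or 2).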

The nature of series [6]: Cmax in fed cynomolgus monkey at 5 mg/kg, po after 0.083 to 24 hrs by LC-MS/MS method. The following applies: in vivo. It is filed as ADME, organism-based, Macaca fascicularis. Details: dose 5 mg/kg, route oral. In short, it runs like this:
as §1

The nature of series [7]: Cmax in fed beagle dog at 5 mg/kg, po after 0.083 to 24 hrs by LC-MS/MS method. Format: ADME, organism-based, Canis lupus familiaris. Details: dose 5 mg/kg, route oral. The following applies: in vivo. The method in brief: as §1
Series [8] is described as follows: Oral bioavailability in fed beagle dog at 5 mg/kg after 0.083 to 24 hrs by LC-MS/MS method. The following applies: in vivo. Format: ADME, organism-based, Canis lupus familiaris. The method in brief: as §1
Series [9] is described as follows: Clearance in fasted Sprague-Dawley rat at 2 mg/kg, iv after 0.083 to 24 hrs by LC-MS/MS method. Format: ADME, organism-based. Particulars: in vivo.
The nature of series [10]: Half life in monkey hepatocytes. It is filed as ADME, cell-based, Macaca mulatta, Hepatocyte. Particulars: rhesus monkey. The method in brief:
(§2)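 Metabolic stability was measured in hepatocytes as the half-life (min) of parent compound depletion. Values come from independent experiments using hepatocytes from 5 to 7 donors.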

Series [11] has as its system Human immunodeficiency virus 1. Put plainly: Potency index, ratio of EFV EC50 to compound EC50 for HIV1 harboring reverse transcriptase Y181C/K103N double mutant. Format: functional.
Series [12] is described as follows: Half life in fasted Sprague-Dawley rat at 2 mg/kg, iv by LC-MS/MS method. Format: ADME, organism-based. Particulars: in vivo.
Series [13] can be described thus: Oral bioavailability in fed cynomolgus monkey at 5 mg/kg after 0.083 to 24 hrs by LC-MS/MS method. Format: ADME, organism-based, Macaca fascicularis. The following applies: in vivo. In short, it runs like this:
as §1

Series [14] in a line: Tmax in fed cynomolgus monkey at 5 mg/kg, po by LC-MS/MS method. It is filed as ADME, organism-based, Macaca fascicularis. The following applies: in vivo. In short, it runs like this: as §1
Series [15] is described as follows: Half life in rat hepatocytes. It is filed as ADME, cell-based, Hepatocyte. The method in brief: as §2
Series [16] in a line: Cmax in fed cynomolgus monkey at 1 mg/kg, iv after 0.083 to 24 hrs by LC-MS/MS method. It is filed as ADME, organism-based, Macaca fascicularis. The arrangement: dose 1 mg/kg, route intravenous. The following applies: in vivo. The method in brief: as §1
Series [17] in a line: Cmax in fed beagle dog at 1 mg/kg, iv after 0.083 to 24 hrs by LC-MS/MS method. It is filed as ADME, organism-based, Canis lupus familiaris. The arrangement: dose 1 mg/kg, route intravenous. Particulars: in vivo. The method in brief:
as §1

Series [18] can be described thus: Cmax in fasted Sprague-Dawley rat at 10 mg/kg, po after 0.083 to 24 hrs by LC-MS/MS method. The following applies: in vivo. It is filed as ADME, organism-based. Details: dose 10 mg/kg, route oral. The method in brief:
(§3)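 Fasted Sprague Dawley rats received 10 mg/kg orally in 10% dimethylacetamide/10% ethanol/80% PEG400. Plasma was stored at -70 °C until LC-MS/MS quantitation. Values are mean parameters (n=3 or 2).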

Series [19] in a line: Aqueous solubility of the compound at pH 7. Format: physicochemical. The following applies: aqueous medium.
Series [20] in a line: Half life in fed beagle dog at 1 mg/kg, iv by LC-MS/MS method. Particulars: in vivo. It is filed as ADME, organism-based, Canis lupus familiaris. The method in brief: as §1
Series [21] can be described thus: Clearance in fed cynomolgus monkey at 1 mg/kg, iv after 0.083 to 24 hrs by LC-MS/MS method. Particulars: in vivo. It is filed as ADME, organism-based, Macaca fascicularis. The method in brief:
as §1

Series [22] is described as follows: Half life in fed beagle dog at 5 mg/kg, po by LC-MS/MS method. It is filed as ADME, organism-based, Canis lupus familiaris. Particulars: in vivo. In short, it runs like this: as §1
The test system of series [23] is Human immunodeficiency virus 1. Put plainly: Potency index, ratio of EFV EC50 to compound EC50 for HIV1 harboring reverse transcriptase K103N mutant. Format: functional.
A short description of series [24]: Half life in dog hepatocytes. It is filed as ADME, cell-based, Canis lupus familiaris, Hepatocyte. In short, it runs like this:
as §2

The nature of series [25]: Half life in fed cynomolgus monkey at 1 mg/kg, iv by LC-MS/MS method. The following applies: in vivo. It is filed as ADME, organism-based, Macaca fascicularis. The method in brief:
as §1

A short description of series [26]: Cmax in fasted Sprague-Dawley rat at 2 mg/kg, iv after 0.083 to 24 hrs by LC-MS/MS method. Format: ADME, organism-based. Details: dose 2 mg/kg, route intravenous. The following applies: in vivo.
Series [27] can be described thus: Half life in fed cynomolgus monkey at 5 mg/kg, po by LC-MS/MS method. It is filed as ADME, organism-based, Macaca fascicularis. Particulars: in vivo. The method in brief:
as §1

Series [28] in a line: Half life in fasted Sprague-Dawley rat at 10 mg/kg, po by LC-MS/MS method. Particulars: in vivo. It is filed as ADME, organism-based. The method in brief: as §3
Series [29] can be described thus: Selectivity ratio of EC50 for HIV1 harboring reverse transcriptase Y181C/K103N double mutant to EC50 for HIV1 BH10 harboring wild type reverse transcriptase. Format: functional.
A short description of series [30]: Antiviral activity against HIV1 BH10 harboring wild type reverse transcriptase infected in secondary MT4 cells assessed as inhibition of virus-induced cytopathogenicity after 4 days by MTS assay. Format: functional, cell-based, Human immunodeficiency virus type 1 BH10. Particulars: Human immunodeficiency virus 1, MT4, 96 h.
Series [31] concerns Human immunodeficiency virus 1. Put plainly: Antiviral activity against HIV1 harboring reverse transcriptase Y181C mutant infected in secondary MT4 cells assessed as inhibition of virus-induced cytopathogenicity after 4 days by MTS assay. It is filed as functional, organism-based. Particulars: Human immunodeficiency virus 1, MT4, 96 h.
The subject of series [32] is Human immunodeficiency virus 1. Put plainly: Antiviral activity against HIV1 harboring reverse transcriptase K103N mutant infected in secondary MT4 cells assessed as inhibition of virus-induced cytopathogenicity after 4 days by MTS assay. It is filed as functional, organism-based. The following applies: Human immunodeficiency virus 1, MT4, 96 h.
Series [33] concerns Human immunodeficiency virus 1. Put plainly: Antiviral activity against HIV1 harboring reverse transcriptase Y181C/K103N double mutant infected in secondary MT4 cells assessed as inhibition of virus-induced cytopathogenicity after 4 days by MTS assay. Format: functional, organism-based. Particulars: Human immunodeficiency virus 1, MT4, 96 h.

With `COP(=O)(c1cc(C)cc(CCC#N)c1)c1c(C(N)=O)[nH]c2ccc(Cl)cc12` (configuration not stated), the EC50 is 0.7 nM in series [1], 28.5 nM in [2], 0.7 nM in series [3] and 3.5 nM in series [4].
For the compound `COP(=O)(c1c(C(N)=O)[nH]c2ccc(Cl)cc12)C1CCCCC1` (configuration not stated), the EC50 in [1] was 219 nM; in series [2], greater than 1000 nM; in series [3] it was 2.5 nM; in series [4] it was 101 nM.
In the case of `COP(=O)(c1cc(C)cc(/C=C/C#N)c1)c1c(C(N)=O)[nH]c2ccc(Cl)cc12` (single isomer, unassigned; form 1) [FOSDEVIRINE], the clearance in series [5] is 30.5 mL/min/kg; in series [9] it was 1.18 mL/min/kg; in [21], 5.5 mL/min/kg. Moreover, the Cmax was 945 ng/mL in [6]; 18 ng/mL in [7]; 1460 ng/mL in series [16]; 290 ng/mL in series [17]; 25 ng/mL in [18]; 88 ng/mL in series [26]. Besides, the bioavailability in [8] worked out at 4%; in [13], 42%. Besides, the half-life in series [10] is 0.867 h; in [12], 0.2 h; in [15] it was 0.283 h; in [20] it was 3.9 h; in series [22] it was 2.4 h; in [24], 0.35 h. In addition, the half-life in [25] is 2 h; in [27], 3.1 h; in [28], 5.9 h. The “Ratio EC50” value in series [11] worked out at 4; in series [23] it was 30. In addition, the EC50 amounted to 1.3 nM in series [1], 11 nM in [2], 1 nM in series [3] and 2.8 nM in series [4]. Moreover, the time of peak concentration (Tmax) in [14] worked out at 3 h. Moreover, in series [19], the solubility stood at 20 µM (≈ 8.28 µg/mL).
As for `O=C1Nc2ccc(Cl)cc2[C@@](C#CC2CC2)(C(F)(F)F)O1` [EFAVIRENZ], the EC50 in [1] turned out to be 1.8 nM; in series [2], 58 nM; in series [3], 0.7 nM; in series [4] it was 37 nM. Further, in [19], the solubility is less than 0.5 µM.
`COP(=O)(c1cc(C)cc(C)c1)c1c(C(N)=O)[nH]c2ccc(Cl)cc12` (configuration not stated): the EC50 in series [1] was determined as 15 nM; in series [2], 238 nM; in series [3] it was 1 nM; in series [4], 4 nM. In series [19], the concentration in solution (solubility) was 0.9 µM (≈ 0.339 µg/mL).
Regarding `COP(=O)(c1cc(C)cc(OCC#N)c1)c1c(C(N)=O)[nH]c2ccc(Cl)cc12` (configuration not stated), the EC50 in series [1] is 8.7 nM; in [2], 111 nM; in [3] it was 0.08 nM; in [4], 1.8 nM. Further, the Ratio EC50 in series [29] was greater than 1000.
As for `COP(=O)(c1cccc(C(C)C)c1)c1c(C(N)=O)[nH]c2ccc(Cl)cc12` (configuration not stated), the EC50 in series [1] worked out at 8.4 nM; in series [2], 92.6 nM; in series [3], 0.5 nM; in series [4] it was 1.6 nM. This compound also came in with a solubility in series [19] of 0.8 µM (≈ 0.313 µg/mL).
`COP(=O)(c1cccc(/C=C/C#N)c1)c1c(C(N)=O)[nH]c2ccc(Cl)cc12` (configuration not stated): the 50% effective concentration (EC50) in series [30] came out at 3.4 nM; in series [31] it was 3.2 nM; in series [32] it was 1.8 nM; in series [33] it was 49.5 nM.
Turning to `COP(=O)(c1cc(C)cc(/C=C/C#N)c1)c1c(C(N)=O)[nH]c2ccc(Cl)cc12` (racemic), the EC50 worked out at 3 nM in series [1], 16.6 nM in [2], 2.9 nM in [3] and 3 nM in [4].
As to `COP(=O)(c1cncc(/C=C/C#N)c1)c1c(C(N)=O)[nH]c2ccc(Cl)cc12` (configuration not stated), the EC50 in series [1] worked out at 2.5 nM; in [2], 192 nM; in series [3], 1 nM; in [4], 9.5 nM.
The corresponding values for `COP(=O)(c1cccc(-n2cccn2)c1)c1c(C(N)=O)[nH]c2ccc(Cl)cc12` (configuration not stated) are 59 nM, greater than 1000 nM, 4.5 nM and 102 nM.
